Measurements taken from ChEMBL document CHEMBL3217676, “Homodimers of the Antiviral Abacavir as Modulators of P-glycoprotein Transport in Cell Culture: Probing Tether Length” (Medchemcomm, 2013).
pIC50: −log10 of the molar value.

How the values were obtained:
[1] = target: T1, ATP-dependent translocase ABCB1 (Homo sapiens, UniProt P08183); experiment: Inhibition of P-gp overexpressed in human 12D7-MDR cells assessed as inhibition of calcein-AM efflux after 30 mins by flow cytometry; format: cell-based; details: for inhibition (INH): human, 0.5 h
How it was run: (§1)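 12D7-MDR cells (RPMI 1640, 10% FBS, 37 °C, 5% CO2), 125,000 in suspension in BME with calcein-AM 0.25 µM or NBD-Aba 5 µM final, plus increasing inhibitor concentrations, 30 min at 37 °C, DMSO held at 1%. Controls: GF120918 1 µM (positive), 1% DMSO (negative). Cells resuspended in ice-cold PBS pH 7.4; FL1 flow cytometry, 10,000 cells per point; IC50 from mean fluorescence.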

[2] = target: T1, ATP-dependent translocase ABCB1; experiment: Inhibition of P-gp in human CMEC/D3 cells assessed as inhibition of NBD-Aba efflux after 30 mins by flow cytometry; format: cell-based
How it was run: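 hCMEC/D3 brain endothelial cells with endogenous P-gp, grown in supplemented EGM-2 on collagenated flasks. 125,000 cells in suspension in BME with NBD-Aba 5 µM final and increasing inhibitor concentrations, 30 min at 37 °C, 1% DMSO constant. GF120918 1 µM served as positive control. Cells resuspended in ice-cold PBS; FL1 flow cytometry on 10,000 cells; IC50 from mean fluorescence.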

[3] = target: T1, ATP-dependent translocase ABCB1; experiment: Inhibition of P-gp overexpressed in human 12D7-MDR cells assessed as inhibition of NBD-Aba efflux after 30 mins by flow cytometry; format: cell-based; details: for inhibition (INH): human, 0.5 h; how it was run: as §1
[4] = target: T1, ATP-dependent translocase ABCB1; experiment: Inhibition of P-gp in human MCF7/DX1 cells assessed as cellular accumulation of doxorubicin up to 100 uM after 30 mins by flow cytometry; format: cell-based; details: mcf7/dx1, 0.5 h
How it was run: (§2)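 MCF-7/DX1 cells are maintained with 1 µM doxorubicin. 125,000 cells in BME, pretreated with substrate (BODIPY-prazosin 0.5 µM, NBD-Aba 5 µM or doxorubicin 3 µM final), then incubated with increasing inhibitor concentrations for 30 min at 37 °C in 1% DMSO. For doxorubicin, cells are re-pelleted and incubated a further 30 min in inhibitor-containing BME. Read-out: flow cytometry, FL1 for BODIPY-prazosin and NBD-Aba, FL2 (585/42) for doxorubicin; IC50 from mean fluorescence. GF120918 1 µM as positive control.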

[5] = target: T1, ATP-dependent translocase ABCB1; experiment: Inhibition of P-gp in human MCF7/DX1 cells assessed as cellular accumulation of NBD-Aba up to 100 uM after 30 mins by flow cytometry; format: cell-based; details: mcf7/dx1, 0.5 h; how it was run: as §2
[6] = target: T1, ATP-dependent translocase ABCB1; experiment: Inhibition of P-gp in human MCF7/DX1 cells assessed as cellular accumulation of BODIPY-prazosin up to 100 uM after 30 mins by flow cytometry; format: cell-based; details: mcf7/dx1, 0.5 h; how it was run: as §2
[7] = target: T1, ATP-dependent translocase ABCB1; experiment: Inhibition of P-gp in human MCF7/DX1 cells assessed as cellular accumulation of [3H]-daunomycin up to 100 uM after 30 mins by scintillation counting analysis; format: cell-based; details: mcf7/dx1, 40 min, in the assay text read “40 mins” for “30 mins”
How it was run: (§3)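 MCF-7/DX1 cells, 500,000 per well, seeded the day before and washed with ice-cold PBS. Incubated 40 min at 37 °C in BME with 5% calf serum, 0.25 µCi/mL [3H]-daunomycin and varying inhibitor concentrations; GF120918 1 µM as positive control. Cells washed, trypsinized 1 h at 37 °C, then scintillation counted. Counts normalized per 10,000 cells; IC50 from fitted concentration–response curves.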

[8] = target: T1, ATP-dependent translocase ABCB1; experiment: Inhibition of P-gp in human MCF7/DX1 cells assessed as cellular accumulation of NBD-Aba at 20 uM by confocal laser microscopy; format: cell-based; details: mcf7/dx1, 20 µM
How it was run: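 Confocal microscopy of MCF-7/DX1 cells given NBD-Aba 5 µM, with or without inhibitor at 20 µM.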

[9] = target: T1, ATP-dependent translocase ABCB1; experiment: Ratio of inhibition of P-gp overexpressed in human 12D7-MDR cells using NBD-Aba as substrate to inhibition of P-gp in human MCF7/DX1 cells using NBD-Aba as substrate; format: cell-based
[10] = target: T1, ATP-dependent translocase ABCB1; experiment: Inhibition of P-gp in human MCF7/DX1 cells assessed as cellular accumulation of doxorubicin after 30 mins by flow cytometry; format: cell-based; details: mcf7/dx1, 0.5 h; how it was run: as §2
[11] = target: T1, ATP-dependent translocase ABCB1; experiment: Inhibition of P-gp in human MCF7/DX1 cells assessed as cellular accumulation of NBD-Aba after 30 mins by flow cytometry; format: cell-based; details: mcf7/dx1, 0.5 h; how it was run: as §2
P-gp (ABCB1) = P-gp (ABCB1) (Homo sapiens, UniProt P08183); experiment: Ratio of inhibition of P-gp in human CMEC/D3 cells using NBD-Aba as substrate to inhibition of P-gp in human MCF7/DX1 cells using NBD-Aba as substrate; format: cell-based; details: CMEC/D3 cells and MCF7/DX1 cells, probe NBD-Aba
[12] = target: T1, ATP-dependent translocase ABCB1; experiment: Displacement of [125I]-iodoarylazidoprazosin from human P-gp expressed in baculovirus-infected insect Sf9 cells incubated for 10 mins followed by UV light illumination for 20 mins by autoradiography
How it was run: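 Crude membranes (25 µg) from Sf9 cells infected with BV-MDR1 expressing human P-gp (72 h at 27 °C). Incubated 10 min at room temperature in the dark in 50 mM Tris-HCl pH 7.5 with 1 mM DTT and protease inhibitors, with [125I]-IAAP (~2200 Ci/mmol) and increasing inhibitor, then photo-crosslinked. Controls: 2.5% DMSO or GF120918 10 µM. Autoradiography and densitometry; values as percent of DMSO control, IC50 fitted.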

[13] = target: T1, ATP-dependent translocase ABCB1; experiment: Inhibition of P-gp in human MCF7/DX1 cells assessed as cellular accumulation of [3H]-daunomycin after 30 mins by scintillation counting analysis; format: cell-based; details: mcf7/dx1, 40 min, in the assay text read “40 mins” for “30 mins”; how it was run: as §3
[14] = target: T1, ATP-dependent translocase ABCB1; experiment: Inhibition of P-gp in human MCF7/DX1 cells assessed as cellular accumulation of BODIPY-prazosin after 30 mins by flow cytometry; format: cell-based; details: mcf7/dx1, 0.5 h; how it was run: as §2

T1 sequence (P08183 whole entry): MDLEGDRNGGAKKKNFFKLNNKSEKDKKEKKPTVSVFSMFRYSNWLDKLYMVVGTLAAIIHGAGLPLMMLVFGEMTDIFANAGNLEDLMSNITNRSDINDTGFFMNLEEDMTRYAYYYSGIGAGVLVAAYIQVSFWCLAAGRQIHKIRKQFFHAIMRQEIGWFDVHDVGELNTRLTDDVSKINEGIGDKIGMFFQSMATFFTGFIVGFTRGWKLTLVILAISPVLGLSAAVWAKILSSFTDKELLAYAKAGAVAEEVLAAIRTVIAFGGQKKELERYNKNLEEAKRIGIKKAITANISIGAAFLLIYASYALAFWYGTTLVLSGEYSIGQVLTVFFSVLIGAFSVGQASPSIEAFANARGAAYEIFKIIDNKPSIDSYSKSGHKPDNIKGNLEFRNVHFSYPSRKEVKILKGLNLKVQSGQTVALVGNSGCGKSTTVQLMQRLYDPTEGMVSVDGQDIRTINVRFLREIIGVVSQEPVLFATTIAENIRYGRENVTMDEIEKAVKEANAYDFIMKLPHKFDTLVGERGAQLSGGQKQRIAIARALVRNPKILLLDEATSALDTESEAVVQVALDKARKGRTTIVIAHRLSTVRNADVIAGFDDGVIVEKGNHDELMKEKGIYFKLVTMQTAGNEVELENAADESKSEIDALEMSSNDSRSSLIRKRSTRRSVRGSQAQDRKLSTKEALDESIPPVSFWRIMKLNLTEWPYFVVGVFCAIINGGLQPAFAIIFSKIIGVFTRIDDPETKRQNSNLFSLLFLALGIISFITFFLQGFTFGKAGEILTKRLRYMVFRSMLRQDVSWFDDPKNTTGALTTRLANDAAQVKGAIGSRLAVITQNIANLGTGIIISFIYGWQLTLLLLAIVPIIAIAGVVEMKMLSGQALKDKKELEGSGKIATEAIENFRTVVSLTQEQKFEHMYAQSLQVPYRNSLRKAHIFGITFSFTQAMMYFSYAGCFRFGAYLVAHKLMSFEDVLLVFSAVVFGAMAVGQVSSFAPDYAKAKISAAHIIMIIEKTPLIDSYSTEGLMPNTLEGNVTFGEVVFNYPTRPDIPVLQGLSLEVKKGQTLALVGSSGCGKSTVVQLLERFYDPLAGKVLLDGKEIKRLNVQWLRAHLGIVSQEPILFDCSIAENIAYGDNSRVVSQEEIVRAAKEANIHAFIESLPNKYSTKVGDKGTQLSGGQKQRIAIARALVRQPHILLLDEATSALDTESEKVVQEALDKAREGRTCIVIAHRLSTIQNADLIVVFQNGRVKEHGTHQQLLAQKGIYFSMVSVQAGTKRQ
Sequence of P-gp (ABCB1) (P08183 whole entry): as above

| Compound | pIC50 [1] | inhibition (INH) [1] | pIC50 [2] | pIC50 [3] | inhibition (INH) [3] | inhibition (INH) [4] | inhibition (INH) [5] | inhibition (INH) [6] | inhibition (INH) [7] | inhibition (INH) [8] | Ratio [9] | INH [10] | INH [11] | pIC50 [12] | inhibition (INH) ([12]; human, sf9, 10 min) | INH [13] | INH [14] | selectivity ratio (P-gp (ABCB1)) |
| --- | --- | --- | --- | --- | --- | --- | --- | --- | --- | --- | --- | --- | --- | --- | --- | --- | --- | --- |
| Nc1nc(NC2CC2)c2ncn([C@H]3C=C[C@@H](COC(=O)CCCCCC(=O)OC[C@@H]4C=C[C@H](n5cnc6c(NC7CC7)nc(N)nc65)C4)C3)c2n1 | 5.11 | Dose-dependent effect | 5.39 | 4.98 | Dose-dependent effect |  |  |  |  |  |  |  |  |  |  |  |  |  |
| Nc1nc(NC2CC2)c2ncn([C@H]3C=C[C@@H](COC(=O)CCC(=O)OC[C@@H]4C=C[C@H](n5cnc6c(NC7CC7)nc(N)nc65)C4)C3)c2n1 | 4.30 | Dose-dependent effect |  |  |  |  |  |  |  |  |  |  |  |  |  |  |  |  |
| Nc1nc(NC2CC2)c2ncn([C@H]3C=C[C@@H](CO)C3)c2n1 [ABACAVIR] | < 3.30 |  | < 3.30 | < 3.30 |  | Not Active | Not Active | Not Active | Not Active |  |  |  |  |  |  |  |  |  |

Compounds with a higher pIC50 [1], results first:

| pIC50 [1] | inhibition (INH) [1] | pIC50 [2] | pIC50 [3] | inhibition (INH) [3] | inhibition (INH) [4] | inhibition (INH) [5] | inhibition (INH) [6] | inhibition (INH) [7] | inhibition (INH) [8] | Ratio [9] | INH [10] | INH [11] | pIC50 [12] | inhibition (INH) ([12]; human, sf9, 10 min) | INH [13] | INH [14] | Compound | selectivity ratio (P-gp (ABCB1)) |
| --- | --- | --- | --- | --- | --- | --- | --- | --- | --- | --- | --- | --- | --- | --- | --- | --- | --- | --- |
| 5.59 | Dose-dependent effect | 5.42 | 5.59 | Dose-dependent effect |  |  |  |  |  |  |  |  |  |  |  |  | Nc1nc(NC2CC2)c2ncn([C@H]3C=C[C@@H](COC(=O)CCCCCCCC(=O)OC[C@@H]4C=C[C@H](n5cnc6c(NC7CC7)nc(N)nc65)C4)C3)c2n1 |  |
| 5.64 | Dose-dependent effect | 5.44 | 5.68 | Dose-dependent effect |  |  |  |  | Active | 6 | 12.8 µM | 11.8 µM | 6.62 | Dose-dependent effect | 9.2 µM | 5.1 µM | Nc1nc(NC2CC2)c2ncn([C@H]3C=C[C@@H](COC(=O)CCCCCCCCC(=O)OC[C@@H]4C=C[C@H](n5cnc6c(NC7CC7)nc(N)nc65)C4)C3)c2n1 | 3 |
| 5.85 | Dose-dependent effect | 5.96 | 5.74 | Dose-dependent effect |  |  |  |  |  |  |  |  |  |  |  |  | Nc1nc(NC2CC2)c2ncn([C@H]3C=C[C@@H](COC(=O)CCCCCCCCCCC(=O)OC[C@@H]4C=C[C@H](n5cnc6c(NC7CC7)nc(N)nc65)C4)C3)c2n1 |  |
